From ChEMBL document CHEMBL4308835, “Fluorine-Substituted Pyrrolo[2,3- d]Pyrimidine Analogues with Tumor Targeting via Cellular Uptake by Folate Receptor α and the Proton-Coupled Folate Transporter and Inhibition of de Novo Purine Nucleotide Biosynthesis” (J Med Chem, 2018)
Activity calls are given as the source filed them. No cut-off for these calls is given here.

How the values were obtained:
[1] = biological target: T1, Reduced folate transporter (Homo sapiens) (UniProt P41440); test: Inhibition of human RFC2 expressed in human HeLa R1-11 cells assessed as reduction in [3H]MTX uptake at pH 7.2 at 10 uM measured over 2 mins relative to control; type: cell-based
T1 sequence (whole entry): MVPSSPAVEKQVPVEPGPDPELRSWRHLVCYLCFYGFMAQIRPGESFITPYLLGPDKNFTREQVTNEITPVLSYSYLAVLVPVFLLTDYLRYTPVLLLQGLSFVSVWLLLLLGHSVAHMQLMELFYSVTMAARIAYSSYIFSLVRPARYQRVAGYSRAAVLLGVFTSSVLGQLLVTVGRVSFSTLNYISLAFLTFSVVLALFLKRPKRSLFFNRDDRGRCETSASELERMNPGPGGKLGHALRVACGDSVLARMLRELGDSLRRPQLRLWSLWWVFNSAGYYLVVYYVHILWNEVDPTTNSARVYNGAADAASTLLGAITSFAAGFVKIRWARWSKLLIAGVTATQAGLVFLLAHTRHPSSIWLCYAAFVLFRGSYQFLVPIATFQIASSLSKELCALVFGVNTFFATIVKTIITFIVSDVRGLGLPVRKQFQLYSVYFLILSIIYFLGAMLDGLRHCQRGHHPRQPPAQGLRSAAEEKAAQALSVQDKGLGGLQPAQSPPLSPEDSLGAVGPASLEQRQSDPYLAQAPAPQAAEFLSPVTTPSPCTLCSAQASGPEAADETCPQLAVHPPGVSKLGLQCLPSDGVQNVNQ

[2] = biological target: T2, Proton-coupled folate transporter (Homo sapiens) (UniProt Q96NT5); test: Inhibition of human PCFT expressed in Chinese hamster R2/PCFT4 cells assessed as reduction in [3H]MTX uptake at pH 5.5 at 1 uM measured over 2 mins relative to control; type: cell-based
T2 sequence (whole entry): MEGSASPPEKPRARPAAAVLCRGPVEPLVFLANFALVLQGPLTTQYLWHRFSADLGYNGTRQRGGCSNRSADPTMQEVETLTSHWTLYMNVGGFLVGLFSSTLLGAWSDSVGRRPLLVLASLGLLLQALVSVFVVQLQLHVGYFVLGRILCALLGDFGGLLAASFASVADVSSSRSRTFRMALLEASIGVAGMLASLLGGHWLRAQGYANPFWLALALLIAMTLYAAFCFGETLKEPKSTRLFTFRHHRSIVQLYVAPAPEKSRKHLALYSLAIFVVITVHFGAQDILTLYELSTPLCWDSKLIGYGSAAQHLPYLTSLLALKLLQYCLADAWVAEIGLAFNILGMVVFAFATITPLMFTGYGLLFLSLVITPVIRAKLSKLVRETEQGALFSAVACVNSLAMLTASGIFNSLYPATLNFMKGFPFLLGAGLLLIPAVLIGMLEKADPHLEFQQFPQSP

[3] = biological target: T2, Proton-coupled folate transporter (Homo sapiens); test: Inhibition of human PCFT expressed in Chinese hamster R2/PCFT4 cells assessed as reduction in [3H]MTX uptake at pH 5.5 at 10 uM measured over 2 mins relative to control; type: cell-based
[4] = biological target: Folate receptor alpha (Homo sapiens) (UniProt P15328); test: Displacement of [3H]folic acid from human FRalpha expressed in Chinese hamster RT16 cells at 10 to 1000 nM after 15 mins; type: cell-based
Summary of the method: (§1)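 RT16 (FRα) or D4 (FRβ) CHO cells at ~80% confluence were washed with PBS at 4 °C, then with pH 3.5 acetate buffer to strip bound folate, then HEPES-buffered saline pH 7.4. Cells were incubated with 50 nM [³H]folic acid plus competitor (10–1000 nM) for 15 min at 4 °C, washed, and solubilized in NaOH. Bound radioactivity was normalized to protein.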

[5] = test system: IGROV-1; test: Antiproliferative activity against human IGROV1 cells at 1 to 1000 nM in presence of 320 uM AICA after 96 hrs by Cell-Titer Blue assay; type: functional, cell-based
Summary of the method: (§2)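 IGROV1 cells, 2000/well, in folate-free RPMI 1640 with 10% dialyzed FBS, L-glutamine, 25 nM LCV. A range of drug concentrations was given with thymidine (10 μM), adenosine (60 μM) or AICA (320 μM) added. After 96 h, proliferation was measured by Cell-Titer Blue fluorescence. At least triplicate experiments.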

[6] = test system: IGROV-1; test: Antiproliferative activity against human IGROV1 cells at 1 to 1000 nM in presence of 10 uM thymidine after 96 hrs by Cell-Titer Blue assay; type: functional, cell-based; summary of the method: as §2
[7] = test system: IGROV-1; test: Antiproliferative activity against human IGROV1 cells at 1 to 1000 nM in presence of 60 uM adenosine after 96 hrs by Cell-Titer Blue assay; type: functional, cell-based; summary of the method: as §2
[8] = biological target: T1, Reduced folate transporter (Homo sapiens); test: Inhibition of human RFC2 expressed in human HeLa R1-11 cells assessed as reduction in [3H]MTX uptake at pH 7.2 at 1 uM measured over 2 mins relative to control; type: cell-based
[9] = test system: IGROV-1; test: Antiproliferative activity against FRalpha […] human IGROV1 KD10 cells after 96 hrs by Cell-Titer Blue assay; type: functional, cell-based; conditions: IGROV-1, 96 h
[10] = test system: A2780; test: Antiproliferative activity against human A2780 cells after 96 hrs by Cell-Titer Blue assay; type: functional, cell-based; conditions: A2780, 96 h
[11] = Antiproliferative activity in Chinese hamster R2 cells deficient in RFC, PCFT, and FRalpha assessed as reduction in cell growth after 96 hrs by Cell-Titer Blue assay; type: cell-based; conditions: Cricetulus griseus, R2, 96 h
[12] = biological target: T3, Trifunctional purine biosynthetic protein adenosine-3 (Homo sapiens, UniProt P22102); test: Inhibition of GARFTase in human IGROV1 cells assessed as decrease in incorporation of [14C(U)glycine into [14C]formyl GAR formation after 24 hrs; type: cell-based
T3 sequence (P22102 whole entry): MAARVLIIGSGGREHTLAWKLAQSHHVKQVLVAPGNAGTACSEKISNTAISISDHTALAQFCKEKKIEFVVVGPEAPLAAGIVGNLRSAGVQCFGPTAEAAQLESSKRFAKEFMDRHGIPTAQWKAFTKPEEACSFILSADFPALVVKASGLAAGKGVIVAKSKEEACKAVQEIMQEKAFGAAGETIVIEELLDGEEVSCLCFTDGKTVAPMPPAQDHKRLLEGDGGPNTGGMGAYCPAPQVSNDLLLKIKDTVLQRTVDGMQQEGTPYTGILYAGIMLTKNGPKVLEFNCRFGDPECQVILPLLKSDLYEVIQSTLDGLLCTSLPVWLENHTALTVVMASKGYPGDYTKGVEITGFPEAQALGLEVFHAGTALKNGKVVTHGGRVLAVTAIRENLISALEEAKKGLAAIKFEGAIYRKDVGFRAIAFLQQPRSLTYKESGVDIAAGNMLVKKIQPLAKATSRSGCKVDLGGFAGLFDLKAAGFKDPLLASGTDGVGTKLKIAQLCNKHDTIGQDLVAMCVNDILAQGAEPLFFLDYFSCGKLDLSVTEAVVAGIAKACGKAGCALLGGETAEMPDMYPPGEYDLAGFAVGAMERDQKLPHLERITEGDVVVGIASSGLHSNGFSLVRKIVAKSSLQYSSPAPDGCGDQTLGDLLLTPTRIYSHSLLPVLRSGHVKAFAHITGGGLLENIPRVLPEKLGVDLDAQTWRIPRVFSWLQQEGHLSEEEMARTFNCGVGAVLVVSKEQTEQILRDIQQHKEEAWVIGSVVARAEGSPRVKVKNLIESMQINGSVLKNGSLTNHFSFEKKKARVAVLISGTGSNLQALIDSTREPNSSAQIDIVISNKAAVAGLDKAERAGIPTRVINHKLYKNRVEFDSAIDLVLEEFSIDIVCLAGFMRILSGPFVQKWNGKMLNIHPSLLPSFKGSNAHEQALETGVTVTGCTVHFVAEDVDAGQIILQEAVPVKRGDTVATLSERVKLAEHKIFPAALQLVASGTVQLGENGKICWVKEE

[13] = test system: IGROV-1; test: Antiproliferative activity against FRalpha […] human IGROV1 KD4 cells after 96 hrs by Cell-Titer Blue assay; type: functional, cell-based; conditions: IGROV-1, 96 h
[14] = test system: IGROV-1; test: Anticlonogenic activity against human IGROV1 cells incubated for 24 hrs followed by compound wash out and measured after 10 days by methylene blue staining-based assay; type: functional, cell-based
Summary of the method: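 IGROV1 cells plated in folate-free RPMI 1640 (pH 7.2), 10% dialyzed FBS, 25 nM LCV. After 24 h adherence, exposed to drug (0–20 μM) for 24 h at pH 6.8 (25 mM PIPES/25 mM HEPES). Washed, then grown drug-free at pH 7.2 (100 mM HEPES) with 25 nM LCV for up to 10 days at 37 °C. Colonies stained with methylene blue and counted electronically. Values normalized to vehicle controls. Triplicate experiments.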

[15] = test system: IGROV-1; test: Antiproliferative activity against human IGROV1 cells harboring non targeted control shRNA sequence after 96 hrs by Cell-Titer Blue assay; type: functional, cell-based; conditions: IGROV-1, 96 h
[16] = test system: IGROV-1; test: Antiproliferative activity against wild type human IGROV1 cells after 96 hrs by Cell-Titer Blue assay; type: functional, cell-based; conditions: IGROV-1, 96 h
[17] = biological target: T4, Proton-coupled folate transporter (Homo sapiens, UniProt Q96NT5); test: Inhibition of human PCFT expressed in Chinese hamster R2/PCFT4 cells assessed as reduction in [3H]MTX uptake at pH 5.5 measured over 2 mins by Dixon plot analysis; type: cell-based
T4 sequence (Q96NT5 whole entry): T2 sequence (whole entry)
Summary of the method: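 Competitor concentrations ranged from 0.05 to 0.5 μM. Ki was obtained by Dixon plot. Mean ± SE of four independent experiments.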

[18] = biological target: T2, Proton-coupled folate transporter (Homo sapiens); test: Inhibition of human PCFT expressed in Chinese hamster R2/PCFT4 cells assessed as reduction in [3H]MTX uptake at pH 5.5 at 1 to 10 uM measured over 2 mins; type: cell-based
[19] = biological target: Folate receptor beta (Homo sapiens) (UniProt P14207); test: Displacement of [3H]folic acid from human FRbeta expressed in Chinese hamster D4 cells at 10 to 1000 nM after 15 mins; type: cell-based; summary of the method: as §1
Chain of Folate receptor beta (Homo sapiens) (P14207 17-230 limits assumed): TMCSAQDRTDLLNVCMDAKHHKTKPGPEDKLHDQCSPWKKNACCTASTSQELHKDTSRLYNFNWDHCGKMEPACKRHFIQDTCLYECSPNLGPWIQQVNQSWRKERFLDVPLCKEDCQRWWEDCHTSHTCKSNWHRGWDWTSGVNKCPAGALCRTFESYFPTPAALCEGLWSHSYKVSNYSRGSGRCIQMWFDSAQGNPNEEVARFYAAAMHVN

Chain of Folate receptor alpha (Homo sapiens) (P15328 25-234 limits assumed): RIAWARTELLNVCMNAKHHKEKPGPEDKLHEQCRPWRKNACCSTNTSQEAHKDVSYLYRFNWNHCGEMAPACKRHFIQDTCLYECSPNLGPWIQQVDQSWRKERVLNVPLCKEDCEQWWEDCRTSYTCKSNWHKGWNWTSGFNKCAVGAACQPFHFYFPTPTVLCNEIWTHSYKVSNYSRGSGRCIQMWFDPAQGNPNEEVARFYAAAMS

SMILES: Nc1nc2[nH]c(CCCCc3ccc(C(=O)N[C@@H](CCC(=O)O)C(=O)O)c(F)c3)cc2c(=O)[nH]1
- inhibition [1]: inactive
- inhibition [2]: 60 to 85%
- inhibition [3]: 90 to 95%
- inhibition [4]: Active
- Activity [5]: inactive
- Activity [6]: Active
- Activity [7]: inactive
- inhibition [8]: inactive

SMILES: Nc1nc2[nH]c(CCCCc3ccc(C(=O)N[C@@H](CCC(=O)O)C(=O)O)cc3)cc2c(=O)[nH]1
- inhibition [1]: inactive
- IC50 [9]: > 1000 nM
- IC50 [10]: 14.2 nM
- inhibition [8]: inactive

SMILES: Nc1nc2[nH]c(CCCCc3cnc(C(=O)N[C@@H](CCC(=O)O)C(=O)O)c(F)c3)cc2c(=O)[nH]1
- IC50 [11]: > 1000 nM
- inhibition [1]: inactive
- inhibition [2]: 60 to 85%
- inhibition [3]: 90 to 95%
- inhibition [4]: Active
- IC50 [12]: 2 nM
- Activity [5]: inactive
- Activity [6]: Active
- Activity [7]: inactive
- IC50 [9]: > 1000 nM
- IC50 [13]: > 1000 nM
- inhibition [8]: inactive

SMILES: Nc1nc2[nH]cc(CCc3ccc(C(=O)N[C@@H](CCC(=O)O)C(=O)O)cc3)c2c(=O)[nH]1 [PEMETREXED]
- inhibition [1]: inactive
- IC50 [14]: > 20000 nM
- IC50 [9]: 22.2 nM
- IC50 [13]: 46.6 nM
- IC50 [15]: 71 nM
- IC50 [10]: 39.4 nM
- IC50 [16]: 104 nM
- inhibition [8]: inactive

SMILES: Nc1nc2[nH]c(CCCc3ccc(C(=O)N[C@@H](CCC(=O)O)C(=O)O)cc3)cc2c(=O)[nH]1
- IC50 [11]: > 1000 nM
- inhibition [1]: inactive
- Ki [17]: 630 nM
- inhibition [2]: Active
- inhibition [3]: Active
- inhibition [18]: Active
- Activity [5]: inactive
- Activity [6]: Active
- Activity [7]: inactive
- IC50 [10]: 2.72 nM
- inhibition [8]: inactive

SMILES: Nc1nc(N)c2nc(CNc3ccc(C(=O)N[C@@H](CCCNC(=O)c4ccccc4C(=O)O)C(=O)O)cc3)cnc2n1
- inhibition [1]: inactive
- inhibition [2]: Active
- inhibition [3]: Active
- inhibition [18]: Active
- inhibition [8]: inactive

SMILES: Nc1nc2[nH]c(CCCCc3ccc(C(=O)N[C@@H](CCC(=O)O)C(=O)O)nc3)cc2c(=O)[nH]1
- inhibition [1]: inactive
- Ki [17]: 240 nM
- inhibition [2]: Active
- inhibition [3]: Active
- inhibition [18]: Active
- inhibition [4]: Active
- IC50 [9]: 30.5 nM
- IC50 [13]: 64.1 nM
- IC50 [15]: 1.55 nM
- IC50 [10]: 5.42 nM
- IC50 [16]: 1.87 nM
- inhibition [8]: inactive

SMILES: Nc1nc2[nH]c(CCCCc3csc(C(=O)N[C@@H](CCC(=O)O)C(=O)O)c3)cc2c(=O)[nH]1
- IC50 [11]: > 1000 nM
- inhibition [1]: inactive
- Ki [17]: 360 nM
- inhibition [2]: Active
- inhibition [3]: Active
- inhibition [18]: Active
- inhibition [4]: Active
- inhibition [19]: Active
- IC50 [9]: > 1000 nM
- IC50 [13]: > 1000 nM
- IC50 [15]: 40.7 nM
- IC50 [10]: 28.8 nM
- IC50 [16]: 54.3 nM
- inhibition [8]: inactive
